Measured values from ChEMBL document CHEMBL1240478, “Inhibitors of human neutrophil elastase based on a highly functionalized N-amino-4-imidazolidinone scaffold” (Eur J Med Chem, 2010).
The source made the active and inactive calls. The calls are words filed in the database; no cut-off is given here.

Legend:
[1] = target: T1, Neutrophil elastase (Homo sapiens) (UniProt P08246); experiment: Inhibition of human neutrophil elastase at 3.5 mM after 30 mins assessed as p-nitroaniline release
T1 sequence (whole entry): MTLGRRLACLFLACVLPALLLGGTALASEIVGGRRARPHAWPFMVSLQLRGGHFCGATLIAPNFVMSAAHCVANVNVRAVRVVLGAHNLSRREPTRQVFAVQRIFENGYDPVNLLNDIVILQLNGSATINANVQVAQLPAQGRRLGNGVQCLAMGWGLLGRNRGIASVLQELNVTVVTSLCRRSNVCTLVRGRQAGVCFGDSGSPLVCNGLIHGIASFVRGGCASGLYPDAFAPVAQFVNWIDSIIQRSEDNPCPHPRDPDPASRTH
In short: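 HNE (7.0 μM stock) preincubated 30 min at 25 °C with inhibitor in DMSO at inhibitor/enzyme ratio 500, in 0.1 M HEPES/0.5 M NaCl pH 7.25. Methoxysuccinyl-Ala-Ala-Pro-Val p-nitroanilide then added, and p-nitroaniline release followed at 410 nm for 2 min. DMSO-only control. Remaining activity = (v/v0)×100, mean of duplicate or triplicate runs.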

[2] = target: Myeloblastin (proteinase 3) (Homo sapiens) (UniProt P24158); experiment: Inhibition of human neutrophil proteinase 3 at 1.73 mM
[3] = target: T2, Neutrophil elastase (Homo sapiens, UniProt P08246); experiment: Reversible competitive inhibition of human neutrophil elastase by Dixon plot analysis
T2 sequence (P08246 whole entry): T1 sequence (whole entry)

Myeloblastin (proteinase 3) (Homo sapiens), sequence (P24158 whole entry, looked up): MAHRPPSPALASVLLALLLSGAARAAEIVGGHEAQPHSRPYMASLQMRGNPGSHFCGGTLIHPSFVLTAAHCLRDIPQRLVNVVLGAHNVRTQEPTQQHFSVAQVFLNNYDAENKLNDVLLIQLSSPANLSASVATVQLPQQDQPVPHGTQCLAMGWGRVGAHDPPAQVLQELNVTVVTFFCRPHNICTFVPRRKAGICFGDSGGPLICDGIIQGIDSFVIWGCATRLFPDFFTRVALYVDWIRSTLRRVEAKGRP

Compound: O=C(O)CCC(=O)NN1CNC(Cc2ccccc2)C1=O (stereo not given)
- inhibition [1]: 0%
- inhibition [2]: 0%

Compound: CC(C)C[C@@H]1C(=O)N(NC(=O)[C@@H](Cc2ccccc2)NC(=O)OCc2ccccc2)CN1Cc1ccccc1 (racemic)
- inhibition [2]: inactive
- Ki [3]: 7.34 µM

Compound: CC(C)CC1C(=O)N(N(S(C)(=O)=O)S(C)(=O)=O)CN1Cc1ccccc1 (racemic)
- inhibition [1]: 0%
- inhibition [2]: 0%

Compound: CC(C)CC1C(=O)N(NC(=O)CCC(=O)O)CN1Cc1ccccc1 (racemic)
- inhibition [1]: 0%
- inhibition [2]: 0%

Compound: CC(C)CC1C(=O)N(NC(=O)CCc2ccccc2)CN1Cc1ccccc1 (racemic)
- inhibition [1]: 0%
- inhibition [2]: 0%

Compound: CC(C)CC1C(=O)N(NC(=O)NCCc2ccccc2)CN1Cc1ccccc1 (racemic)
- inhibition [1]: 0%
- inhibition [2]: 0%

Compound: CC(C)CC1C(=O)N(NC(=O)c2ccccc2C(=O)O)CN1Cc1ccccc1 (racemic)
- inhibition [1]: 0%
- inhibition [2]: 0%

Compound: CCOC(=O)CNC(=O)NN1CN(Cc2ccccc2)C(CC(C)C)C1=O (racemic)
- inhibition [1]: 0%
- inhibition [2]: 0%

Compound: CCOC(=O)CNC(=O)NN1CN(Cc2ccccc2)C(Cc2ccccc2)C1=O (racemic)
- inhibition [1]: 0%
- inhibition [2]: 0%

Compound: Cc1ccc(S(=O)(=O)N(N2CN(Cc3ccccc3)C(CC(C)C)C2=O)S(=O)(=O)c2ccc(C)cc2)cc1 (racemic)
- inhibition [1]: 0%
- inhibition [2]: 0%

Compound: O=C(NCCc1ccccc1)NN1CN(Cc2ccccc2)C(Cc2ccccc2)C1=O (racemic)
- inhibition [1]: 0%
- inhibition [2]: 0%

Compound: O=C(NCCc1ccccc1)NN1CNC(Cc2ccccc2)C1=O (racemic)
- inhibition [1]: 0%
- inhibition [2]: 0%

Compound: O=C(NN1CN(Cc2ccccc2)C(Cc2ccccc2)C1=O)C1CC(=O)N(Cc2ccc(F)cc2)C1 (racemic)
- inhibition [1]: 0%
- inhibition [2]: 0%

Compound: O=C(NN1CN(Cc2ccccc2)C(Cc2ccccc2)C1=O)C1CC(=O)N(Cc2ccccc2)C1 (racemic)
- inhibition [1]: 0%
- inhibition [2]: 0%

Compound: O=C(NN1CN(Cc2ccccc2)C(Cc2ccccc2)C1=O)C1CC(=O)N(Cc2ccco2)C1 (racemic)
- inhibition [1]: 0%
- inhibition [2]: 0%

Compound: O=C(NN1CNC(Cc2ccccc2)C1=O)C1CC(=O)N(Cc2ccc(F)cc2)C1 (racemic)
- inhibition [1]: 0%
- inhibition [2]: 0%

Compound: O=C(NN1CNC(Cc2ccccc2)C1=O)C1CC(=O)N(Cc2ccccc2)C1 (racemic)
- inhibition [1]: 0%
- inhibition [2]: 0%

Compound: O=C(O)CCC(=O)NN1CN(Cc2ccccc2)C(Cc2ccccc2)C1=O (racemic)
- inhibition [1]: 0%
- inhibition [2]: 0%

Compound: O=C(O)c1ccccc1C(=O)NN1CN(Cc2ccccc2)C(Cc2ccccc2)C1=O (racemic)
- inhibition [1]: 0%
- inhibition [2]: 0%

Compound: O=C(O)c1ccccc1C(=O)NN1CNC(Cc2ccccc2)C1=O (racemic)
- inhibition [1]: 0%
- inhibition [2]: 0%
